Measured values reported in ChEMBL document CHEMBL4359909, “De novo design approaches targeting an envelope protein pocket to identify small molecules against dengue virus” (Eur J Med Chem, 2019).
In brackets after ≈: the same amount, converted by molar mass. Activity calls are given as the source filed them. The rule behind the calls is not given here.

Legend:
[1] = system: dengue virus type 2; experiment: Antiviral activity against DENV-2 infected in human A549 or Mesocricetus auratus BHK21 cells preincubated for 30 mins further incubated for 1 hr followed by replacement of fresh medium containing compounds and measured at 8 hrs post infection by renilla luciferase assay; format: functional, organism-based
Outline: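 Reporter DENV-2 carrying Renilla luciferase, MOI 1. Inoculum preincubated 30 min with compound, left on cells 1 h, then replaced by fresh medium containing compound. Luciferase read at 8 h p.i., reflecting entry and translation of incoming genome. EC50 is the concentration giving a two-fold drop in luciferase versus control; mean of at least two independent experiments.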

[2] = Cytotoxicity against human A549 cells assessed as reduction in cell viability after 48 hrs by MTT assay; format: cell-based
[3] = Selectivity index, ratio of CC50 for human A549 or Mesocricetus auratus BHK21 cells to EC50 for antiviral activity against DENV-2 infected in A549or Mesocricetus auratus BHK21 cells; format: toxicity; details: read-out: Ratio CC50/EC50
[4] = Solubility in simulated intestinal fluid at 1 mg incubated for 24 hrs in shaker and measured after 24 hrs by shake-flask method based UV-VIS-NIR spectrophotometric analysis; format: physicochemical
Outline: (§1)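 Shake-flask method: 1.0 mg compound in 1 mL simulated intestinal fluid (pH 6.8), mixed at 1500 rpm at 37 °C for 24 h, then held at 37 °C for 24 h. Filtered at 0.2 µm and read by UV-VIS-NIR spectrophotometry against a calibration curve. Reported as mean ± SD of two independent experiments run in triplicate.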

[5] = Half life in simulated intestinal fluid at 50 uM measured up to 120 mins at pH 6.8 by HPLC-MS analysis; format: ADME
Outline: (§2)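 DMSO stock diluted in acetonitrile, added to PBS (pH 7.4), SGF (pH 1.2) or SIF (pH 6.8) at 50 μM final; shaking water bath 37°C, triplicate. Samples at 0–120 min quenched with acetonitrile containing warfarin internal standard, centrifuged, diluted in methanol:water, analysed by HPLC-MS (C18, ESI positive); quantified by peak area ratio to internal standard.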

[6] = Solubility in PBS at 1 mg incubated for 24 hrs in shaker and measured after 24 hrs by shake-flask method based UV-VIS-NIR spectrophotometric analysis; format: physicochemical
Outline: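 Shake-flask method: 1.0 mg compound in 1 mL PBS (pH 7.4), mixed at 1500 rpm at 37 °C for 24 h, then held at 37 °C for 24 h. Filtered at 0.2 µm and read by UV-VIS-NIR spectrophotometry against a calibration curve. Reported as mean ± SD of two independent experiments run in triplicate.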

[7] = Solubility in simulated gastric fluid at 1 mg incubated for 24 hrs in shaker and measured after 24 hrs by shake-flask method based UV-VIS-NIR spectrophotometric analysis; format: physicochemical
Outline: as §1, with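 “gastric” for “intestinal”, “1.2),” for “6.8),”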

[8] = Half life in simulated gastric fluid at 50 uM measured up to 120 mins at pH 1.2 by HPLC-MS analysis; format: ADME; outline: as §2
[9] = Half life in mouse plasma at 50 uM measured up to 120 mins by HPLC-MS analysis; format: ADME, cell-free
Outline: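 Mouse plasma diluted to 80% with PBS, preheated; compound added at 50 μM final from DMSO stock; 37°C shaking, triplicate. Samples at 0–120 min deproteinized with cold acetonitrile plus warfarin internal standard, centrifuged at 4°C, supernatant diluted in methanol:water, HPLC-MS; peak area ratio to internal standard. Enalapril positive control.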

[10] = Half life in PBS at 50 uM measured up to 120 mins at pH 7.4 by HPLC-MS analysis; format: physicochemical; outline: as §2
[11] = system: A549; experiment: Cytotoxicity against human A549 cells at 50 uM after 48 hrs by MTT assay; format: cell-based; details: a549, 48 h
[12] = system: Dengue virus; experiment: Antiviral activity in DENV infected in cells assessed as reduction in intracellular viral RNA level after 48 hrs by RT-PCR analysis

| Compound | EC50 [1] [µM] | CC50 at 48 h [2] [µM] | selectivity ratio [3] | further results |
| --- | --- | --- | --- | --- |
| OCCN1CCN(c2nccc(Nc3ccc(Cl)cc3)n2)CC1 | 24 | – | – | – |
| Cc1ccc(-c2ccc(Nc3ccnc(NC4CC(C)(C)NC(C)(C)C4)n3)cc2)cc1 | 1.51 | 12 | 8 | – |
| CC1(C)CC(Nc2nccc(Nc3ccc(-c4ccccc4)cc3)n2)CC(C)(C)N1 | – | – | – | solubility thermodynamic at 24 h [4]: 580 µg/mL (≈ 1440 µM); half-life at 50 µM [5]: > 2 h; solubility thermodynamic at 24 h [6]: 93 µg/mL (≈ 232 µM); solubility thermodynamic at 24 h [7]: 76 µg/mL (≈ 189 µM); half-life at 50 µM [8]: > 2 h; half-life at 50 µM [9]: > 2 h; half-life at 50 µM [10]: > 2 h |
| CC1(C)CC(Nc2nccc(Nc3ccc(Cl)cc3)n2)CC(C)(C)N1 | 1.9 | 18.6 | 10 | – |
| Clc1ccc(Nc2ccnc(NCCN3CCOCC3)n2)cc1 | 23.6 | 89.6 | 4 | Activity [11]: Non-Toxic |
| c1ccc(-c2ccc(Nc3ccnc(NCCN4CCOCC4)n3)cc2)cc1 | 8.6 | 59 | 7 | – |
| CC1(C)CC(Nc2nccc(Nc3ccc(-c4ccc(Cl)cc4)cc3)n2)CC(C)(C)N1 | 0.18 | 9.8 | 54 | Activity [12]: Active |
| Clc1ccc(/C=N/Nc2ccnc(NCCN3CCOCC3)n2)c(Cl)c1 | 10.6 | 76.5 | 8 | – |
| CC1(C)CC(Nc2nccc(NCc3ccc(Cl)cc3)n2)CC(C)(C)N1 | 1.8 | 21.1 | 12 | – |
| Clc1ccc(CNc2ccnc(NCc3cccnc3)n2)cc1 | 23.7 | – | – | – |
| OCCN1CCN(c2nccc(Nc3ccc(-c4ccccc4)cc3)n2)CC1 | 19.9 | – | – | – |
| CN1CCN(c2nccc(Nc3ccc(-c4cccc(Cl)c4)cc3)n2)CC1 | 2.9 | 15.3 | 5 | – |
| Clc1ccc(-c2ccc(Nc3ccnc(NCCN4CCCCC4)n3)cc2)cc1 | 1.1 | 14.3 | 13 | – |
| O=C(Nc1ccnc(NCCN2CCOCC2)n1)c1ccc(-c2ccccn2)s1 | 3.3 | 10.5 | 4 | – |
| Cc1ccc(-c2ccc(Nc3ccnc(NCCN4CCOCC4)n3)cc2)cc1 | 1.8 | 10.2 | 5 | – |
| Clc1ccc(Nc2ccnc(NCc3cccnc3)n2)cc1 | 24 | – | – | – |
| c1ccc(-c2ccc(Nc3ccnc(NCCN4CCCCC4)n3)cc2)cc1 | – | – | – | solubility thermodynamic at 24 h [4]: 324 µg/mL (≈ 867 µM); half-life at 50 µM [5]: > 2 h; solubility thermodynamic at 24 h [6]: 32 µg/mL (≈ 85.7 µM); solubility thermodynamic at 24 h [7]: 506 µg/mL (≈ 1350 µM); half-life at 50 µM [8]: > 2 h; half-life at 50 µM [9]: > 2 h; half-life at 50 µM [10]: > 2 h |
| COc1ccc(CNc2ccnc(NC3CC(C)(C)NC(C)(C)C3)n2)cc1 | 12.5 | 18.3 | 2 | – |
| Clc1ccc(-c2ccc(Nc3ccnc(NCc4cccnc4)n3)cc2)cc1 | 4.1 | 25.7 | 6 | – |
| CN1CCN(c2nccc(Nc3ccc(-c4ccc(Cl)cc4)cc3)n2)CC1 | 3.3 | 23.5 | 5 | – |
| Cc1ccc(CNc2ccnc(NC3CC(C)(C)NC(C)(C)C3)n2)cc1 | 4.9 | 15.2 | 3 | – |
| Cc1ccc(Nc2ccnc(NCCN3CCOCC3)n2)cc1 | 21.3 | > 50 | > 2 | – |
| c1ccc(-c2ccc(Nc3ccnc(OCCN4CCOCC4)n3)cc2)cc1 | 39.7 | – | – | – |
| CC1(C)CC(Nc2nccc(NCc3ccc(F)cc3)n2)CC(C)(C)N1 | 1.98 | 12.8 | 7 | – |
| Cc1ccc(-c2ccc(Nc3ccnc(N4CCN(C)CC4)n3)cc2)cc1 | 4.9 | 27.7 | 6 | – |
| Clc1cccc(-c2ccc(Nc3ccnc(NCc4cccnc4)n3)cc2)c1 | 3.4 | 18.5 | 5 | – |
| CC1(C)CC(Nc2nccc(Nc3ccc(-c4cccc(Cl)c4)cc3)n2)CC(C)(C)N1 | 0.54 | 5.1 | 10 | Activity [12]: Active |
